Shown are actives, neighbours in structure and some others; about 1.3% of the full set was active somewhere.
FAS TE block: FAS thioesterase (human) inhibition; recombinant FAS-TE, OMFH fluorogenic substrate, fluorescence endpoint; inhibition, % at 15 µM; hit rate 0.67% among 360,000; AID 602261;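 active means compounds whose normalised, plate-corrected inhibition of enzyme fluorescence in the single-dose primary screen is 50% or more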;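 further: 0% = DMSO with enzyme and 100% = substrate without enzyme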
hiPSC survival: increases survival of single human iPS cells; hiPSC single-cell survival, ATPlite luminescence; 100% = ROCK inhibitor wells, 0% = DMSO; hit rate 0.044% among 360,000; AID 602274; survival enhancement, % at 20 µM; in the data active means survival enhancement above about 18%;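 further: cells exposed to compounds for 16 hours before the ATP read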
MT1-MMP act inh: MT1-MMP (human) activation inhibition | P50281 | GFP/RFP ratio change, % at 20 µM | AID 651647 | HT1080 RFP-PRO-GFP cells, GFP/RFP ratio fluorescence, overnight; percent of plate control window, DMSO zero | hit rate 0.061% among 360,000;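 active means GFP/RFP ratio change of at least 30% with cell ATP level not reduced by more than half and red fluorescence within 50% of control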
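Assay system – RFP-PRO-GFP reporter HT1080 cells · Compound dosing – single dose of 20 µM compound, 1% DMSO final · Incubation – overnight compound exposure at 37 °C · Measure – GFP/RFP fluorescence ratio · Benchmarks – DMSO wells and RFP-L50D-GFP cells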
DAGLB inh: diacylglycerol lipase beta (human) inhibition; HEK293T DAGLB membrane lysate, EnzChek fluorogenic substrate; Q8NCG7; AID 504411; inhibition, % at 5.17 µM; hit rate 0.059% among 340,000; in the data active means inhibition above about 34%;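 further: 0% = enzyme with vehicle and 100% = wells lacking enzyme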
Target sequence (Q8NCG7 whole entry, looked up): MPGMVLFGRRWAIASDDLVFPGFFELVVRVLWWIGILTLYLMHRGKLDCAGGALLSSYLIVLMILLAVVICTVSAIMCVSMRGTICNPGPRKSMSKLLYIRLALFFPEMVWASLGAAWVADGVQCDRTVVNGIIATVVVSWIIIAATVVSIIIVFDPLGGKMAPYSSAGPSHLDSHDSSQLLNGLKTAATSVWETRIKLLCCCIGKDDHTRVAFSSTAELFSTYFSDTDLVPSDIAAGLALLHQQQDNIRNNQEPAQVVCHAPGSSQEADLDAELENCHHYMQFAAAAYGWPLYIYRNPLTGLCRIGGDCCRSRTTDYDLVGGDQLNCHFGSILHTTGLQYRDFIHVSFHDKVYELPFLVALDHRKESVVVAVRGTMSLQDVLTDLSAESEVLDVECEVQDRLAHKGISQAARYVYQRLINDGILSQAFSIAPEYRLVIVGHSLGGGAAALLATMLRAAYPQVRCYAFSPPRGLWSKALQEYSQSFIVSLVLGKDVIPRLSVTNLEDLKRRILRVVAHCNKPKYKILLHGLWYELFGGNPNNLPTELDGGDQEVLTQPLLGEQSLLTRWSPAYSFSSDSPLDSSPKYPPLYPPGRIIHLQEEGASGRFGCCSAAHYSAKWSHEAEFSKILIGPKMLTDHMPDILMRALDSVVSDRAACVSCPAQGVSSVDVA
SKN-1 inh: blocks SKN-1 activity in C. elegans | AID 624304 | C. elegans VP596 Pgst-4::GFP/RFP ratio, acrylamide-induced, 24 h | inhibition, % at 21.8 µM | hit rate 0.49% among 360,000;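 active means interference check ratio from 0.5 to 1.5 plus GFP to RFP signal ratio inhibition reaching or exceeding a fixed threshold, cut at about 30% in these data, passing the limit was not always enough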
FAS-TE conf: FAS thioesterase (human) inhibition, confirmation. shares compounds with FAS TE block. recombinant FAS-TE, OMFH fluorogenic substrate, fluorescence. inhibition, % at 15 µM. hit rate 45% among 2,300. AID 624325;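 active means compounds inhibiting the enzyme by at least 50% at 15 µM in any one of the replicates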;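 further: 0% = enzyme with DMSO only and 100% = wells lacking enzyme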
* hit, by the source's call; x = no result shown.

SMILES | FAS TE block | hiPSC survival | MT1-MMP act inh | DAGLB inh | SKN-1 inh | FAS-TE conf
O=C(c1ccncc1)N1CCN(S(=O)(=O)c2ccc(F)cc2)CC1 | -6.4 | -0.2 | 2.4 | -0.6 | 0.1 | x
COc1ccc(S(=O)(=O)NC(=O)C2(C)CCN2C(=O)c2cccc(F)c2)cc1 (centres undefined) | -6.6 | -0.6 | 4.7 | x | 15.3 | x
Cc1cc(N2CCN(C(c3ccccc3)c3ccc(Cl)cc3)CC2)n2ncnc2n1 (centres undefined) | 57.7* | -0.7 | 3.1 | -14.4 | -15.4 | 20.8
CC(C)CCN1C(=O)c2ccc(C(=O)OCn3nnc4ccccc4c3=O)cc2C1=O | 55.0* | 0.1 | -16.1 | -3.9 | -1.8 | 16.9
O=S(=O)(c1ccc(-c2csc(-c3cccnc3)n2)cc1)N1CCCCC1 | 76.7* | -0.7 | -9.6 | 2.5 | -17.3 | 82.9*
COc1ccc(NC(=O)c2c[nH]n3c(=O)cc(C4CCN(C(=O)OC(C)(C)C)CC4)nc23)cc1Cl | 29.9 | -1.3 | -0.4 | -0.2 | -4.1 | x
COc1ccc(S(=O)(=O)NC(=O)C2(C)CCN2C(=O)Cc2ccc(C(C)(C)C)cc2)cc1 (centres undefined) | -7.5 | -1.1 | -1.9 | x | -0.4 | x
Cc1c(Cl)c([N+](=O)[O-])nn1CCCC(=O)N1CCN(c2ccccc2)CC1 | 45.7 | 1.1 | 9.7 | -3.5 | 6.1 | x
CC1(C)CC(=O)C=C(c2ccc(COC(=O)Cc3ccccc3)cc2)C1=O | 73.4* | 1.5 | 1.9 | -5.6 | -0.2 | 18.7
O=C(NC(C(=O)N/N=C/c1cc([N+](=O)[O-])ccc1O)c1n[nH]c(=O)c2ccccc12)c1ccccc1 (centres undefined) | 66.9* | -0.4 | 2.9 | 26.4 | 13.0 | 78.4*
COC(=O)[C@]1(Cc2ccccc2)N[C@H](CN(C)S(=O)(=O)c2ccc(C(C)(C)C)cc2)[C@@H]2C(=O)N(Cc3ccccc3)C(=O)[C@@H]21 | 55.0* | -0.9 | 1.0 | -3.4 | 8.9 | 22.0
CS(=O)(=O)c1ccc2nc(NC(=O)C3=NN(c4ccccc4)C(=O)CC3)sc2c1 | -1.7 | 0.5 | -2.7 | 2.7 | 1.1 | x
CN1C(=O)N(c2cccc3ccccc23)C(n2cncn2)C1(C)C (centres undefined) | -16.7 | 1.7 | 6.1 | -0.2 | -8.6 | x
O=C1C=C(c2ccc(Cl)c(C(F)(F)F)c2)C[C@@H](c2ccc3c(c2)OCO3)C1 | 74.6* | 2.7 | 0.9 | -19.7 | -4.1 | 57.8*
COc1ccc(-n2nnnc2SC(C)C(N)=O)cc1 (centres undefined) | -12.5 | 2.4 | 0.4 | -4.3 | 3.8 | x
COc1ccc([N+](=O)[O-])cc1NC(=O)C(C)OC(=O)c1ccccc1C(=O)c1ccc(Cl)cc1 (centres undefined) | 57.8* | -1.1 | -7.4 | -2.6 | 2.1 | 31.0
CCCN(C)C1CN(Cc2cn(Cc3ccc(F)cc3)nn2)S(=O)(=O)C1 (centres undefined) | -10.3 | -0.9 | 3.8 | x | -2.9 | x
O=C(NN1C(=O)C2C(c3ccccc3)C=CC(c3ccccc3)C2C1=O)c1cccc(Br)c1 (centres undefined) | 53.8* | 0.8 | 3.1 | -6.6 | 11.5 | 45.4*
O=S(=O)(c1ccc(-c2csc(-c3cccnc3)n2)cc1)N1CCCC1 | 81.1* | 2.4 | -0.7 | -0.1 | 1.1 | 85.6*
CC(C)(C)Nc1nc(Nc2ccc([N+](=O)[O-])cc2)nc(NC(C)(C)C)n1 | 31.7 | 0.4 | -12.9 | 0.3 | 9.4 | x
O=C(CN1C(=O)NC2(CCCCCC2)C1=O)Nc1ccc(Cl)c([N+](=O)[O-])c1 | 57.9* | -2.3 | 19.9 | -2.7 | -11.3 | 69.7*
O=C(Nc1sc2c(c1C(=O)c1ccccc1)CCCC2)c1cccnc1 | 10.8 | 2.2 | -4.0 | 0.2 | 2.2 | x
N#CC1CCN(C(=O)c2ccc3c(Cl)c4c(nc3c2)CCCC4)CC1 | 77.9* | -0.1 | 0.0 | -1.5 | 21.8 | 85.5*
CCOC(=O)C1CCN(C(=O)COC(=O)c2cc([N+](=O)[O-])ccc2N2CCOCC2)CC1 | 69.6* | 1.0 | -2.1 | 0.5 | 18.1 | 71.3*
O[C@H]1C[C@H](c2ccccc2)N(CC2CCCCC2)C[C@@H]1n1cc(C2CC2)nn1 | 65.2* | -1.4 | -5.0 | -0.1 | 7.7 | 65.1*
SMILES | FAS TE block | hiPSC survival | MT1-MMP act inh | DAGLB inh | SKN-1 inh | FAS-TE conf
CCCc1c(-c2cccc(Br)c2)ncn1Cc1ccccc1OC | 23.4 | 2.5 | -0.1 | x | -1.5 | x
COCCNC(=O)C(c1ccc(C)o1)N(Cc1ccc(F)cc1)C(=O)Cn1nnc2ccccc21 (centres undefined) | 2.2 | 3.0 | -5.8 | 0.5 | 6.9 | x
NC(=O)[C@H]1CC2(CC(c3cccc(NC(=O)CC(c4ccccc4)c4ccccc4)c3)=NO2)CN1C(=O)c1ccccc1C(=O)c1ccccc1 (some centres undefined) | 75.3* | -2.7 | 9.2 | 2.1 | 6.1 | 11.1
CCOC1=C2[C@@H](CN(S(=O)(=O)c3ccc(C)cc3)[C@H]2c2cccc3ccccc23)[C@H]2C(=O)N(c3ccccc3)C(=O)[C@H]2C1 | 77.1* | -1.3 | 3.4 | x | 3.6 | 14.0
CCN(CC)C(=O)Cn1c(=O)c2ccccc2n2c(=S)sc(-c3cccc(C)c3)c12 | -28.8 | 0.6 | -148.8 | 1.1 | 0.0 | x
CCCC(=O)Nc1nc(-c2ccc(Cl)s2)cs1 | 20.3 | 0.9 | -4.0 | -4.8 | 22.3 | x
OC(c1ccc(F)cc1)c1nc(-c2cnc3ccccc3c2)cs1 (centres undefined) | 21.6 | 1.8 | 2.3 | x | -2.8 | x
COc1ccccc1-c1cnc(C(O)c2cccc(F)c2)[nH]1 (centres undefined) | -4.7 | 1.7 | -0.4 | x | 17.0 | x
COc1ccc(NC(=O)CN(c2ccc([N+](=O)[O-])cc2)S(=O)(=O)c2ccccc2)cc1 | 64.1* | -1.0 | 0.2 | 1.5 | 9.4 | 73.7*
O=C1OCCN1C(=O)[C@H]1[C@H](c2ccccc2)C(c2ccccc2)=NN1c1ccc(Br)cc1 | 90.3* | 1.3 | -0.7 | -2.9 | 11.3 | 40.7
NC(=S)n1[nH]c(-c2ccc([N+](=O)[O-])cc2)c(N=Nc2ccc(Cl)cc2)c1=O | 66.1* | -1.8 | -16.3 | 9.4 | 6.5 | 39.7*
Cc1ccc2nc(CN(C)C(=O)[C@H]3O[C@@H](n4ccc(N)nc4=O)[C@H](O)[C@@H]3O)[nH]c2c1 | -7.6 | 3.2 | -0.1 | x | 2.2 | x
CCC(=O)N1CCC(C)(C(=O)Nc2ccc(OC)c(OC)c2)C1 (centres undefined) | -8.3 | -1.0 | -1.3 | x | -12.0 | x
CC(C)N1C/C(=C/c2cccnc2)C(=O)/C(=C/c2cccnc2)C1 | -13.4 | 13.0 | -5.0 | 0.0 | 3.7 | x
O=C(NCc1ccc(F)cc1)c1cc(C2CCCCN2S(=O)(=O)c2ccc(F)cc2F)on1 (centres undefined) | 14.1 | 3.6 | -4.5 | x | 5.8 | x
N#Cc1c(C(F)(F)F)cc(-c2cccs2)nc1SCC(=O)O | 18.2 | 0.2 | 1.0 | 4.6 | 2.0 | x
